Measurements published in ChEMBL document CHEMBL1143384, “Discovery of novel inhibitors of Trypanosoma cruzi trans-sialidase from in silico screening” (Bioorg Med Chem Lett, 2009).
The source made the active and inactive calls. No cut-off for these calls is given here.

Key:
[1] = target: T1, Trans-sialidase (Trypanosoma cruzi) (UniProt Q26966); test: Inhibition of Trypanosoma cruzi trans-Sialidase at 0.5 mM by MuNANA assay
T1 sequence (whole entry): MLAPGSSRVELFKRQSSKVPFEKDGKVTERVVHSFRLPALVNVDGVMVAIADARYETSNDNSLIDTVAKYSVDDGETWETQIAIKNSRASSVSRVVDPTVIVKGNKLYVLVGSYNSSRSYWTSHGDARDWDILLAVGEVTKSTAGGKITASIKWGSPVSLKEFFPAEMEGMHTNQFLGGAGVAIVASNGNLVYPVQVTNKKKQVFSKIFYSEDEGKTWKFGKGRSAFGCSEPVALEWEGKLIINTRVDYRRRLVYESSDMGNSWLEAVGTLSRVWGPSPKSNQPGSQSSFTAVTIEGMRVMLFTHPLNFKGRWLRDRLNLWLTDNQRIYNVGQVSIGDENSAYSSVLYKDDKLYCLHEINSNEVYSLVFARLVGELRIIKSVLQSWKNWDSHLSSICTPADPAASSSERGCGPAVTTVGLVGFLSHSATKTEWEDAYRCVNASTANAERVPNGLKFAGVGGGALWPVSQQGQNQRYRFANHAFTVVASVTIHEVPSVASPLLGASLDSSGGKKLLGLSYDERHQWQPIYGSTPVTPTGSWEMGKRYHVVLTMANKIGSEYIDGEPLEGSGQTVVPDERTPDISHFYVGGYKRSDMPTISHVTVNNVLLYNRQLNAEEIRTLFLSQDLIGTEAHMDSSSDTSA
Method in brief: (§1)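 Recombinant TcTS in a continuous fluorimetric assay in 96-well format, with 4-methylumbelliferyl sialoside (MuNANA) as substrate, following sialic acid hydrolysis. Compounds were first screened at 1 mM, or at the highest concentration their solubility allowed, in triplicate. IC50 was then determined in the same assay for compounds inhibiting more than 50%.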

[2] = target: T1, Trans-sialidase (Trypanosoma cruzi); test: Inhibition of Trypanosoma cruzi trans-Sialidase at 0.01 mM by MuNANA assay; method in brief: as §1
[3] = target: T1, Trans-sialidase (Trypanosoma cruzi); test: Inhibition of Trypanosoma cruzi trans-Sialidase at 0.1 mM by MuNANA assay; method in brief: as §1
Trans-sialidase [4] = target: T2, Trans-sialidase (Trypanosoma cruzi, UniProt Q26966); test: Inhibition of Trypanosoma cruzi trans-Sialidase by TIA assay
T2 sequence (Q26966 whole entry): T1 sequence (whole entry)
Method in brief: (§2)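 Trans-sialidase inhibition assay (TIA), which measures sialic acid transfer from sialyllactose as donor to 14C-radiolabelled lactose as acceptor.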

[5] = target: T1, Trans-sialidase (Trypanosoma cruzi); test: Inhibition of Trypanosoma cruzi trans-Sialidase at 1 mM by MuNANA assay; method in brief: as §1
Trans-sialidase [6] = target: T2, Trans-sialidase; test: Inhibition of Trypanosoma cruzi trans-Sialidase by MuNANA assay; method in brief: as §1
Trans-sialidase [7] = target: T2, Trans-sialidase; test: Inhibition of Trypanosoma cruzi trans-Sialidase; method in brief: as §1
[8] = target: T1, Trans-sialidase (Trypanosoma cruzi); test: Inhibition of Trypanosoma cruzi trans-Sialidase at 1 mM by TIA assay; method in brief: as §2
[9] = target: T1, Trans-sialidase (Trypanosoma cruzi); test: Inhibition of Trypanosoma cruzi trans-Sialidase at 0.05 mM by MuNANA assay; method in brief: as §1
[10] = target: T1, Trans-sialidase (Trypanosoma cruzi); test: Inhibition of Trypanosoma cruzi trans-Sialidase at 0.025 mM by MuNANA assay; method in brief: as §1
[11] = target: T1, Trans-sialidase (Trypanosoma cruzi); test: Inhibition of Trypanosoma cruzi trans-Sialidase at 0.125 mM by MuNANA assay; method in brief: as §1

| SMILES | inhibition [5] [%] | IC50 (Trans-sialidase [6]) [µM] | further results |
| --- | --- | --- | --- |
| COc1cccc(CNC(=O)Cc2c(C(=O)O)[nH]c3ccc(Cl)cc23)c1 | – | – | inhibition [1]: 57% |
| CCn1nc(NS(=O)(=O)c2ccc(C)cc2)c2cc3cc(C)ccc3nc21 | – | – | Activity [2]: inactive |
| O=c1[nH]c(O)c(C(c2ccc3c(c2)CN2CCOCC2O3)c2c(O)[nH]c(=O)[nH]c2=O)c(=O)[nH]1 (stereo unspecified) | – | – | inhibition [1]: 28% |
| O=C(O)C/C(=C\c1cccc(O)c1)c1nc2ccccc2s1 | – | – | inhibition [3]: 30%; IC50 (Trans-sialidase [4]): 520 µM |
| COc1ccc(CC(=O)Nc2ccc(S(=O)(=O)Nc3nc(C)cc(C)n3)cc2)cc1 | – | – | inhibition [1]: 42% |
| COc1ccc(NC(=O)CC2(CC(=O)O)CCCCC2)cc1OC | – | – | Activity [5]: inactive |
| CC(=O)c1sc(C(C)(C)C)cc1NC(=O)c1ccccc1C(=O)O | 84 | 270 | – |
| COc1ccc(/C=C(\CC(=O)O)c2nc3ccccc3s2)cc1OC | – | 180 | inhibition [1]: 84% |
| CC(=O)Nc1ccc(C(=O)O)nc1N | – | – | IC50 (Trans-sialidase [7]): 440 µM |
| CC(=O)c1sccc1NC(=O)c1ccccc1C(=O)O | 79 | 290 | inhibition [8]: 32% |
| COC(=O)c1ccc(Oc2ccc(C(F)(F)F)cc2NC(=O)c2ccccc2C(=O)O)s1 | 21 | – | – |
| OC[C@H]1O[C@@H](O[C@@H]2[C@@H](CO)O[C@](O)(CO)[C@H]2O)[C@H](O)[C@@H](O)[C@H]1O [LACTULOSE] | – | – | IC50 (Trans-sialidase [7]): 570 µM |
| CCCOC(=O)c1c(NC(=O)C2CCCCC2C(=O)O)sc(C)c1C (stereo unspecified) | 87 | 210 | – |
| COc1ccc(Nc2nc3ccccc3nc2NS(=O)(=O)c2ccc(NC(C)=O)cc2)c(OC)c1 | – | – | inhibition [9]: 32% |
| Cc1ccc(S(=O)(=O)Nc2nnc(SCC(=O)Nc3ccc4c(c3)OCO4)s2)cc1 | 82 | 280 | – |
| CCOP(=O)(O)C1=C[C@H](O)[C@@H](NC(C)=O)[C@H](OCCO)C1 | – | – | IC50 (Trans-sialidase [7]): 5000 µM |
| CC(=O)N[C@H]1C(O)CC(P(=O)(O)CCO[C@H]2[C@@H](O)[C@@H](CO)OC(O)[C@@H]2O)=C[C@@H]1O (single isomer, unassigned) | – | – | IC50 (Trans-sialidase [7]): 1500 µM |
| O=C(O)C1CC=C(Cl)CC1C(=O)NCC1OCCc2ccccc21 (stereo unspecified) | 26 | – | – |

| SMILES | inhibition [5] [%] | IC50 (Trans-sialidase [6]) [µM] | further results |
| --- | --- | --- | --- |
| O=C(O)c1ccccc1C(=O)NCCCc1c(C(=O)O)[nH]c2cc3c(cc12)OCCO3 | 36 | – | – |
| CCOc1ccccc1/C=C(\CC(=O)O)c1nc2ccccc2s1 | 90 | 160 | IC50 (Trans-sialidase [4]): 420 µM |
| O=C(O)C/C(=C\c1cccc(C(F)(F)F)c1)c1nc2ccccc2s1 | 92 | 150 | – |
| CC(=O)Nc1ccc(C(=O)O)cc1CO | – | – | IC50 (Trans-sialidase [7]): 540 µM |
| Cc1c(NS(=O)(=O)c2cccc(C(=O)NCc3ccncc3)c2)c(=O)n(-c2ccccc2)n1C | 23 | – | – |
| O=C(O)CC(C(=O)Nc1cc(C(F)(F)F)cc(C(F)(F)F)c1)C1=CCCCC1 (stereo unspecified) | 32 | – | – |
| O=C(O)C/C(=C\c1cccc(F)c1)c1nc2ccccc2s1 | 94 | 120 | – |
| CC(=O)Nc1ccc(S(=O)(=O)Nc2nc3n(n2)C(c2ccc(Cl)cc2)C=C(c2ccccc2)N3)cc1 (stereo unspecified) | – | – | Activity [10]: inactive |
| Cc1ncc(COP(=O)(O)O)c(C=O)c1O [PYRIDOXAL PHOSPHATE ANHYDROUS] | – | – | Ki (Trans-sialidase [7]): 7300 µM |
| Cc1ccc(C)c(/C=C(\CC(=O)O)c2nc3ccccc3s2)c1 | 91 | 120 | – |
| COc1cc(C2C(C(=O)c3ccc4c(c3)OCCO4)=C(O)C(=O)N2CCCN(C)C)cc(OC)c1OC (stereo unspecified) | – | – | inhibition [1]: 41% |
| COCCNC(=O)c1ccc(NS(=O)(=O)c2cc(Cl)sc2Cl)cc1 | 50 | – | – |
| CC(=O)Nc1ccc(S(=O)(=O)Nc2nc(-c3ccccc3)c(-c3ccccc3)o2)cc1 | – | – | inhibition [11]: 22% |
| CC1(C)SC2c3ccccc3C(=O)N2C1C(=O)NC(Cc1c[nH]c2ccccc12)C(=O)O (stereo unspecified) | 23 | – | – |
| COc1ccc(C(CC(=O)O)NC(=O)COc2cc(C)ccc2C)cc1OC (stereo unspecified) | 30 | – | – |
| CC(C)Oc1ccccc1/C=C(\CC(=O)O)c1nc2ccccc2s1 | 92 | 150 | IC50 (Trans-sialidase [4]): 290 µM |
| CC(=O)N[C@H]1[C@H]([C@H](O)[C@H](O)CO)OC(C(=O)O)=C[C@@H]1O [NEU5AC2EN] | – | – | Ki (Trans-sialidase [7]): 12300 µM |
| COc1cccc(/C=C(\CC(=O)O)c2nc3ccccc3s2)c1 | 91 | 310 | – |
